Sampled rows, rich in hits. Any-hit rate of the full collection: about 4.8%.
Jurkat NFkB inh: inhibitors of the PMA/ionomycin-induced NF-kB reporter in Jurkat cells; inhibition, % at 4 µM; hit rate 0.53% among 330,000; PMA/ionomycin-induced NF-kB luciferase reporter, luminescence; in the data active means inhibition above about 50%
GPR7 antagonist: human neuropeptides B/W receptor 1 antagonism; inhibition, % at 4.4 µM; GPR7-expressing cells, fluorescence antagonist assay; hit rate 1.1% among 290,000; in the data active means inhibition above about 16%, passing the limit was not always enough;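 further: cells stimulated with the agonist NPW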
Target sequence (P48145 whole entry, looked up): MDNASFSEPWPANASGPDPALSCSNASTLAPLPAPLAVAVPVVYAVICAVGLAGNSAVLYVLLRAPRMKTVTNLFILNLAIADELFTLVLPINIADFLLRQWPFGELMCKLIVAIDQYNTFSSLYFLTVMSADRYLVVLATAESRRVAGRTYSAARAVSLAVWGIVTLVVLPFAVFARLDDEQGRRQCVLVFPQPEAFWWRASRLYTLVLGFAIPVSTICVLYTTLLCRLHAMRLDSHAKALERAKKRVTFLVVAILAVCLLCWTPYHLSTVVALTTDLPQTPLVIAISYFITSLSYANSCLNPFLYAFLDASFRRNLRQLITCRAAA
HSF1 activator: increases HSF-1 driven luciferase reporter signal | NIH3T3-HGL HSF-1 luciferase reporter, MG132, 8 h; 100% = twice DMSO control signal | activation, % at 9 µM | hit rate 1.7% among 300,000 | AID 504408;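 active means mean replicate activation of at least 50% with a set share of replicates each reaching 50%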
697 NFkB inh: inhibitors of the PMA/ionomycin-induced NF-kB reporter in 697 B cells; hit rate 0.33% among 330,000; inhibition, % at 4 µM; 697 B-cell NF-kB luciferase reporter, 16 h; in the data active means inhibition above about 35%
T cruzi repl: T. cruzi replication inhibition | T. cruzi beta-gal in NIH3T3, luminescence, 90 h | inhibition, % (concentration not given with the values) | hit rate 1.4% among 300,000;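 active means mean inhibition across valid replicates above about 55%, limit read from the data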;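 further: signal also drops with host cell toxicity which is not excluded here; higher percent means less beta-gal luminescence so fewer parasites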
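Test system: β-gal T. cruzi (Tulahuen C4) inside NIH/3T3 cells / Quantity: 5,000 cells/well / Measured by: luminescence from GalScreen with 0.05% NP40, read after 60 min / Medium: DMEM plus 2% FBS / Measure: parasite load inhibition, % / Reagent: Tulahuen C4 trypomastigotes, 5000/well / Schedule: co-culture of at least 90 h after 3 h attachment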
HSF1 inhib: HSF1 inhibition; AID 2098; activity change, negative = inhibition, % at 7.5 µM (by protocol); hit rate 0.77% among 300,000; NIH3T3-HGL HSE-luciferase, MG132-induced, luminescence 8 h; stronger effect = lower value;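 active means more than half of replicate wells show activity change below -50%, luminescence cut by over half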;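 further: luciferase reports HSF-1 transcriptional activity via heat shock element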
Hits are given with their value; i = inactive; ? = inconclusive; nt = no result shown.

SMILES | Jurkat NFkB inh | GPR7 antagonist | HSF1 activator | 697 NFkB inh | T cruzi repl | HSF1 inhib
Cn1c(N)c(C(=O)COC(=O)Cc2ccsc2)c(=O)n(C)c1=O | i | 20 | i | i | i | i
Cc1sc(NC(=O)c2ccc(F)cc2)c(CN2CCCCCC2)c1C | i | i | 56 | i | i | i
COCCOc1ccc(C(F)(F)F)cc1NC(=O)c1ccc(F)cc1 | i | i | i | i | i | i
COc1cc(CNC(C)c2ccccc2)cc(Br)c1OCc1ccc(F)cc1 (stereo not given) | i | i | i | i | 55.1 | i
CCN(Cc1ccccc1)Cc1ccc(OCc2ccccc2)c(OC)c1 | i | i | i | i | i | i
Cc1ccc2nc(-c3ccncc3)cc(C(=O)NCCc3ccc(F)cc3)c2c1 | i | i | i | i | 56 | i
CCC(Sc1nccn1C)C(=O)Nc1ccc(Cl)cn1 (stereo not given) | i | i | i | i | i | i
N#CC1=C(N)C2=C(N3CCCCC3)CCCC2C1(C#N)C#N (stereo not given) | i | i | i | i | i | i
O=C(Nc1cccc(Cl)c1)Nc1nnc(CSCCOc2ccc(Cl)cc2)s1 | i | i | i | i | i | i
Cc1ccc(-c2nnc(SCC(=O)Nc3ccc4c(c3)oc3ccccc34)n2C)c(Cl)c1 | i | i | 56.6 | i | i | i
Nc1nc2nn(-c3ccccc3)nc2c(=O)[nH]1 | i | i | 55 | i | i | i
COc1cccc(-c2ccc(NC(=O)C3CCCN(Cc4cnn(C(C)C)c4)C3)cc2)c1 (stereo not given) | i | 20.2 | i | i | i | i
CC1CC(C)CN(CCOc2ccccc2-c2ccccc2)C1 (stereo not given) | i | 25 | i | i | i | i
CC(NC(=O)CN(c1cccc(C(F)(F)F)c1)S(=O)(=O)c1ccc(Cl)c([N+](=O)[O-])c1)c1ccccc1 (stereo not given) | i | 46 | i | i | i | i
O=C1c2cc([N+](=O)[O-])cc3cc([N+](=O)[O-])cc(c23)C(=O)N1c1ccccn1 | nt | i | 124 | nt | i | i
CCCCC[C@H]1CN(C2CCCCC2)C(=O)[C@@H]1CC(=O)NCc1ccccc1 | i | i | i | i | i | i
CCc1ccc(C2=NNC(=Nc3cccc(S(=O)(=O)N(C)C)c3)SC2)cc1 | i | i | i | i | i | -76.5
O=[N+]([O-])c1cc(CN2CCN(c3ccccc3)CC2)c(O)c2ncccc12 | i | i | i | i | 57.8 | ?
Cc1ccc(-c2nc3ncccc3o2)cc1NC(=O)c1ccc([N+](=O)[O-])o1 | i | i | 139.1 | i | i | i
CCN(CC)c1ccc2cc(-c3nnc(-c4ccncc4)o3)c(=O)oc2c1 | nt | 41 | nt | nt | nt | nt
Cc1ccc(NC(=O)NC(=O)CN2CCN(c3ccc(O)cc3)CC2)c(C)c1 | i | i | i | i | i | -66
O=[N+]([O-])c1cc(CN2CCOCC2)c2cccnc2c1O | nt | i | nt | nt | nt | nt
O=C(Nc1ccc2c3c(cccc13)CC2)c1ccc(Br)o1 | i | i | 75 | i | i | i
Cc1cccc(C)c1Nc1c(-c2ccccn2)nc2ccccn12 | i | i | i | i | 61 | i
O=C(CCCN1CCC(C(=O)c2ccc(F)cc2)CC1)c1ccc(F)cc1 | i | i | i | i | i | i
SMILES | Jurkat NFkB inh | GPR7 antagonist | HSF1 activator | 697 NFkB inh | T cruzi repl | HSF1 inhib
Cc1c(C(=O)N2CCC(Cc3ccccc3)CC2)sc2ncnc(N3CCC(C)CC3)c12 | i | i | i | i | 72 | i
O=C(CCCO)c1ccc2c(c1)OCCO2 | i | i | i | i | i | -60.0
CCc1ccccc1NC(=O)COc1cccc2ccc(C)nc12 | i | i | i | i | i | -77.4
O=C(OCC(=O)N1CCN(C(=O)c2ccco2)CC1)c1ccccc1OCc1ccc(Cl)cc1 | i | 28 | i | i | i | i
Cc1ccsc1/C=C/C1=NCCCN1C | i | i | i | i | i | -61
C[C@H](NC(=O)OC(C)(C)C)c1nnc(SCC(=O)Nc2cccc(Cl)c2)o1 | i | i | i | i | i | i
O=C(c1ccccc1)N1N=C(c2ccccc2O)CC1c1ccccc1 (stereo not given) | i | i | i | i | i | i
CCOc1ccc2oc(C(=O)NC(C)(C)CC)c(C)c2c1 | i | i | i | i | i | i
CN1CCN(S(=O)(=O)c2cccc(C(=O)Nc3sc4c(c3-c3nc5ccccc5[nH]3)CCCC4)c2)CC1 | i | i | i | i | 58 | i
CN1CCN(C(=O)C2=C[C@H](C3CC3)C[C@H](OCc3ccc(CO)cc3)O2)CC1 | i | nt | i | i | i | i
CNc1oc(-c2ccc(C)cc2)nc1P(=O)(c1ccccc1)c1ccccc1 | i | i | i | i | i | i
COc1ccc(-c2oc3c4c(cc(OC)c3c(=O)c2CC=C(C)C)OC(C)(C)C=C4)c(OC)c1 | i | nt | i | i | 65 | i

High-throughput results: PubChem BioAssay, several laboratories
